UCH37 DUB inh: blocks the human deubiquitinase UCH37; Q9Y5K5; purified proteasome/UCH37, Ub-AMC cleavage fluorescence; inhibition, % (concentration not given with the values); actives 0.33% (n = 330,000); AID 588478;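 active means mean inhibition over replicate wells above about 20%, limit read from the data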;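 further: 0% = compound-free wells with enzyme and 100% = wells lacking proteasome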
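assay system = human UCH37 enzyme supplied as purified proteasome complex | amount = proteasome at 0.15 nM in the dispensed enzyme solution | schedule = 30 min compound-proteasome preincubation then 25 min substrate reaction, room temperature | measured by = fluorescence, ex 355 nm, em 460 nm | benchmarks = no-proteasome wells (full inhibition) and compound-free wells (no inhibition)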
SENP6 block: inhibitors of human SENP6 protease. Recombinant SENP6 catalytic domain, aminoluciferin luminescence. actives 1.8% (n = 330,000). inhibition, % at 10 µM. AID 2599;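 active means inhibition above about 50% at the single tested dose, limit read from the data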;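 further: plate controls were DMSO wells with enzyme for no effect and DMSO wells lacking enzyme for full effect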
SENP1 inh: blocks the human SENP1 SUMO protease catalytic domain | actives 0.21% (n = 360,000) | inhibition, % at 10 µM | AID 624204 | recombinant SENP1 catalytic domain, CyPet-SUMO1-YPet FRET cleavage;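 active means inhibition at least 30% at 10 µM, raw YFP signal under a set limit, fluorescence ratio 0.5 to 1.5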;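 further: 0% = enzyme with DMSO and 100% = no enzyme wells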
Target sequence (Q9P0U3 419-644 limits assumed): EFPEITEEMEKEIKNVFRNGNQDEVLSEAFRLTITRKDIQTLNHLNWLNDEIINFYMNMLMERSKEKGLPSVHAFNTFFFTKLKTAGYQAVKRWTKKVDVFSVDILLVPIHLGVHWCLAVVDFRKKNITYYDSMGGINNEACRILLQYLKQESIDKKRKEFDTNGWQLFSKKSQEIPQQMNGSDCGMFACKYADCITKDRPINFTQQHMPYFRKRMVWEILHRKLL
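material = recombinant human SENP1 catalytic domain, His6-tagged | quantity = 20 pM enzyme | reagent = 25 nM SUMO1 FRET substrate | compound dosing = 10 µM single point, 0.5% DMSO | timing = 50 min enzyme reaction, room temperature, light-protected | detection = FRET, CFP and YFP emission | control set = no-enzyme low, enzyme-DMSO high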
SENP8 block-1: inhibitors of human SENP8 protease; inhibition, % at 10 µM; purified SENP8, Z-RLRGG-aminoluciferin cleavage, luminescence; actives 1.2% (n = 330,000); AID 2540; in the data active means inhibition above about 50%
Target sequence (Q96LD8 whole entry, looked up): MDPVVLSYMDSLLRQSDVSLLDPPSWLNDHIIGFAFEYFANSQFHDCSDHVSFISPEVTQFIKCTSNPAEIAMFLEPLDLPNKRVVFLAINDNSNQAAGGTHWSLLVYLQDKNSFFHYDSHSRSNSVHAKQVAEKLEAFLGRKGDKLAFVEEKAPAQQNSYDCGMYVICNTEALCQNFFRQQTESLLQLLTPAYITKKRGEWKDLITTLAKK
SENP8 block-2: inhibitors of human SENP8 protease | actives 0.64% (n = 360,000) | recombinant SENP8, Nedd8 substrate fluorescence | Q96LD8 | inhibition, % at 20 µM; in the data active means inhibition mostly above about 40%, no sharp cut-off; inactive means mostly below about 27%
SENP7 inh: blocks the human protease SENP7 | inhibition, % at 5 µM | actives 1.5% (n = 330,000) | recombinant SENP7, Z-RLRGG-aminoluciferin luminescence, 40 min | Q9BQF6;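 active means inhibition above about 50% at the single test dose, limit read from the data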;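 further: plate controls were DMSO with enzyme for no effect and no enzyme buffer wells for full effect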
SENP8 conf: confirmation of human SENP8 protease inhibitors. inhibition, % at 12.5 µM. AID 488912. Recombinant SENP8, Z-RLRGG-aminoluciferin luminescence, 60 min. shares compounds with SENP7 inh. actives 40% (n = 6,200);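 active means mean inhibition across replicates above about 50%, limit read from the data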
SENP6 conf: confirmation of human SENP6 protease inhibitors; AID 488915; inhibition, % at 12.5 µM; recombinant SENP6, Z-RLRGG-aminoluciferin luminescence; actives 58% (n = 6,200); shares compounds with SENP7 inh
SENP7 confirm: human SENP7 inhibition, confirmed; shares compounds with SENP7 inh; recombinant SENP7, Z-RLRGG-aminoluciferin luminescence, 40 min; inhibition, % at 12.5 µM; actives 69% (n = 6,200); AID 488917
Casp3 select: inhibits human caspase-3 in SENP selectivity test; shares compounds with SENP7 inh; purified caspase-3, Z-DEVD-aminoluciferin luminescence, 60 min; inhibition, % at 12.5 µM; actives 60% (n = 6,200); AID 488918;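 active means mean inhibition above about 50%, limit read from the data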;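 further: plate controls were enzyme with DMSO for no effect and wells without caspase-3 for full effect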
Target sequence (P42574 28-227 limits assumed): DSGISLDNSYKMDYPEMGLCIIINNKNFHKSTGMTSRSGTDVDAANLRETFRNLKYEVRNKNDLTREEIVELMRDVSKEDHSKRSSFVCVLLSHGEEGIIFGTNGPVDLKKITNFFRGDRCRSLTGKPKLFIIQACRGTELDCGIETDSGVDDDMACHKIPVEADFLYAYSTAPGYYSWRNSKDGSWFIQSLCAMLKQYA
Luc interf: counter-screen for SENP inhibitors: luminescence interference; shares compounds with SENP7 inh; Pre-incubated SENP8/Z-RLRGG-aminoluciferin, luciferase luminescence interference; inhibition, % at 12.5 µM; actives 39% (n = 6,200);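 active means mean inhibition above about 50% when retested at one dose, limit read from the data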;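 further: plate controls were DMSO wells with completed reaction for no effect and substrate without enzyme for full effect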
* = called active by the depositor; / = no result shown. Shown are actives, neighbours in structure and some others; about 2.6% of the full set was active somewhere.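 How the source made its calls, unless noted: active means mean inhibition above about 50% in the one-dose retest (limit read from the data); inactive means the rest.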

SMILES	UCH37 DUB inh	SENP6 block	SENP1 inh	SENP8 block-1	SENP8 block-2	SENP7 inh	SENP8 conf	SENP6 conf	SENP7 confirm	Casp3 select	Luc interf
Cc1ccc2c(c1)C(N1CCCC1=O)CC(c1ccco1)N2 (centres undefined)	-7	94*	-18	95*	-473	-8	22	82*	100*	95*	17
CCn1c(C)c(C(C)=O)cc(C#N)c1=O	0	5	1	-5	11	79*	-7	-2	-6	-3	-5
Cc1cccc(NC(=O)c2ccc3c(Cl)c4c(nc3c2)CCCC4)n1	-9	44	-6	9	-3	87*	-2	8	10	21	-4
CN1CCSc2ccc(C(=O)Nc3cc(F)ccc3F)cc21	-177	88*	-60	76*	-421	89*	86*	86*	96*	79*	25
CN=Cc1sc2ccccc2c1O	3	-63	-102	5	-18	-5	/	/	/	/	/
O=C(Nc1ccc(N2CCCC2)c(Cl)c1)c1cccs1	4	26	-1	58*	-7	49	79*	74*	92*	70*	62*
CCOC(=O)c1c(NC(=O)NN=Cc2ccccc2OCC)sc(C(C)=O)c1C	0	/	/	/	/	/	/	/	/	/	/
Cc1ccc(C(=O)O/N=C(\N)Cc2ccc([N+](=O)[O-])cc2)c(Cl)c1	5	-7	1	2	21	7	/	/	/	/	/
COc1cccc(C(=O)Nc2cccc(SC)c2)c1	1	79*	2	55*	12	75*	72*	72*	90*	65*	70*
O=S(=O)(CCc1nc2ccccc2[nH]1)c1ccc(Cl)cc1	/	-3	0	-12	30	-1	/	/	/	/	/
Cc1cc(Br)cc2c1NC(=O)C2(c1c(C)n(C)n(-c2ccccc2)c1=O)c1c(C)n(C)n(-c2ccccc2)c1=O	1	5	2	-12	14	3	/	/	/	/	/
O=C(NN=C/C(Br)=C/c1ccccc1)c1cnccn1	9	/	/	/	/	/	/	/	/	/	/
CCOc1ccc(-c2ccc(SCC(=O)Nc3nnc(CC)s3)nn2)cc1	6	8	-3	11	13	2	/	/	/	/	/
Cc1cc(C=Nn2cnnc2)c(C)n1-c1cc(Cl)ccc1Cl	2	/	/	/	/	/	/	/	/	/	/
COc1ccc(NC(=O)/C(C#N)=C/c2ccc(Br)o2)cc1	4	-2	3	-3	27	66*	-8	-7	4	4	-3
Cc1ccc(CNC(=O)CC(C)S(=O)(=O)c2ccc3c(c2)NC(=O)CO3)cc1 (centres undefined)	-2	19	0	8	15	0	/	/	/	/	/
COc1ccccc1Nc1nnc(C)c(=O)[nH]1	2	-17	1	-11	9	2	/	/	/	/	/
O=C(c1ncn(Cc2ccccc2)c1C(=O)N1CCN(c2ccccc2)CC1)N1CCN(c2ccccc2)CC1	1	-19	-4	-14	16	-5	/	/	/	/	/
O=c1c2ccccc2cnn1-c1nc2ccccc2[nH]1	-101	/	2	/	-372	/	/	/	/	/	/
CC(=NOC(=O)c1ccc(Br)cc1)c1ccc(C)cc1	2	/	/	/	/	/	/	/	/	/	/
Cn1cc(-c2nnc(-c3ccccc3)o2)c2ccccc21	-68	-36	-2	47	-339	68*	15	12	15	18	6
O=C(Nc1ccccc1C(=O)N/N=C/c1ccc(O)cc1)c1ccccc1	/	65*	1	23	-128	61*	-5	3	81*	86*	64*
CC1(C)CCC(=O)N2CC[C@H]3C[C@H](OC(=O)Nc4ccccc4)C[C@@H]1[C@H]32	2	69*	4	56*	15	73*	49	52*	87*	77*	69*
CSc1nc(/C=C2\C=Nc3ccccc32)c(O)n1C	/	73*	-127	54*	-5	52*	76*	74*	89*	71*	65*
NC(=O)c1c(NC(=O)c2ccccc2)sc2c1CCC2	-7	57*	-5	41	-126	12	-5	15	83*	42	0
SMILES	UCH37 DUB inh	SENP6 block	SENP1 inh	SENP8 block-1	SENP8 block-2	SENP7 inh	SENP8 conf	SENP6 conf	SENP7 confirm	Casp3 select	Luc interf
COc1ccc(/C(O)=C\C(=O)C(=O)Nc2c(C)n(C)n(-c3ccccc3)c2=O)cc1	16	/	/	/	/	/	/	/	/	/	/
Cc1ncc(CO)c(/C=N/N=C/c2ccccc2O)c1O	/	60*	21	32	-35	25	7	7	9	9	5
Cc1ccsc1/C=N/NC(=O)c1sccc1C	/	88*	1	84*	-6	93*	14	92*	101*	94*	23
CCc1ccc(CNc2ccc(O)cc2)cc1	-3	81*	4	77*	70*	24	14	12	-1	6	5
Cc1cccc(/C(N)=N/OC(=O)c2ccncc2)c1	2	89*	3	75*	17	92*	79*	84*	96*	92*	80*
Cc1occc1C(=O)NN=Cc1cccs1	6	/	/	/	/	/	/	/	/	/	/
O=C(CC(=O)NN=Cc1cccs1)NCc1ccccc1	3	/	/	/	/	/	/	/	/	/	/
CCc1sc(C(=O)Nc2nc(C)cs2)cc1C	-1	85*	-2	68*	-44	65*	70*	69*	92*	69*	69*
COc1ccc(C(=O)NCC(=O)NN=C/C(C)=C/c2ccccc2)cc1OC	6	/	/	/	/	/	/	/	/	/	/
COc1ccccc1CNC(=O)c1cccc(NC(=O)c2ccccc2)c1	5	93*	1	-2	17	4	-6	-11	3	1	2
Cc1c(C=NNC(=O)c2ccc(O)cc2)c2ccccn2c1C(=O)c1ccc(F)cc1	-9	/	/	/	/	/	/	/	/	/	/
COc1ccc2oc(C(=O)NCCc3ccccc3)c(C)c2c1	-12	90*	-15	84*	-201	88*	93*	92*	100*	86*	72*
O=C(Nc1ccc2ccccc2n1)C1CCCCC1	5	60*	1	48	14	74*	61*	58*	88*	74*	68*
CC(=O)c1cccc(NC(=O)c2ccc(NS(C)(=O)=O)cc2)c1	1	7	1	-2	28	-1	/	/	/	/	/

Screens (PubChem BioAssay)
